From ChEMBL document CHEMBL5370602, “Structure-Based Design of a Lead Compound Derived from Natural Schweinfurthins with Antitumor Properties That Target Oxysterol-Binding Protein” (J Med Chem, 2023) come the findings set out here.

Data set [1] concerns the target T1, Oxysterol-binding protein 1 (Homo sapiens) (UniProt P22059).
T1 sequence (whole entry): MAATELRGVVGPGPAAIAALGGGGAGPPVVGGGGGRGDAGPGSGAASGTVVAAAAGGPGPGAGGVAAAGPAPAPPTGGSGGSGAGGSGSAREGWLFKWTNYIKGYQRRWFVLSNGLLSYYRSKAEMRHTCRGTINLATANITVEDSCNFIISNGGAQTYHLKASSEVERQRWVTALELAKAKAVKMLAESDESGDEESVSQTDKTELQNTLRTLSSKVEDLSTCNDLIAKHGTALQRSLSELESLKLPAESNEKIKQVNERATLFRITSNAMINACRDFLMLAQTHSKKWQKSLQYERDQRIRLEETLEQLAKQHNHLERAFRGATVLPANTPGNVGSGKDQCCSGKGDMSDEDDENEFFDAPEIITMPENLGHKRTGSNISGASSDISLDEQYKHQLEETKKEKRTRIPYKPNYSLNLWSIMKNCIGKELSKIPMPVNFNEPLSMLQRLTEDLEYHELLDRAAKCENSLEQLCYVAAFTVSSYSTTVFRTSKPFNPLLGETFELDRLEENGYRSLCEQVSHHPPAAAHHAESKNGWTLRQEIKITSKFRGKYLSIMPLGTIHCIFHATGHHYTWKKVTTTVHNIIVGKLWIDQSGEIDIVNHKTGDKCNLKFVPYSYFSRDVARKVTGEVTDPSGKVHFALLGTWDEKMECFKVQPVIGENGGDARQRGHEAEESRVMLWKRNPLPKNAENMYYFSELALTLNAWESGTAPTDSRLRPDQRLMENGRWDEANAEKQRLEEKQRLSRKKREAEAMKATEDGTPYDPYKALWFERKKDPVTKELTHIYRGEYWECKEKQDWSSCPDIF
The data set is described as follows: Inhibition of human OSBP in human hTERT-RPE1 cells co-transfected with GFP-P4MSidM and TagBFP-betaGalT1 assessed as half life for inhibition of PI4P transfer by OBSP by immunofluorescence analysis. In kind it is cell-based. An outline of the steps:
(§1)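 hTERT-RPE-1 cells electroporated with GFP-P4M^SidM (PI4P probe) and TagBFP-βGalT1, plated 18-24 h. Timelapse confocal imaging at 37 °C after compound addition, with P4M-GFP intensity at the TGN tracked over time and compared before and 50 min after addition. Mean of 4 to 6 independent experiments ± SEM.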

Data set [2] has as its target T1, Oxysterol-binding protein 1 (Homo sapiens). The data set is described as follows: Inhibition of human OSBP in human hTERT-RPE1 cells assessed as increase in OSBP recruitment at TGN and measured after 10 mins by confocal microscopy. The class given is cell-based.
Data set [3] has as its system U-87 MG. The data set is described as follows: Induction of autophagy in human U-87 MG cells assessed as increase in LC3II expression at 0.05 to 1 uM incubated for 48 hrs by Western blot analysis. In kind it is functional, cell-based. As to conditions: U-87MG ATCC. In short, it runs like this: (§2)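 U-87 MG cells cultured two days, then exposed 48 h to increasing doses. Lysed in RIPA with protease inhibitors; 5 µg protein run on 4-20% SDS gels and transferred to PVDF. Probed for phospho/total AKT, S6, S6K, P62 and LC3, detected by ECL. Band intensities normalized to β-actin.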
A general note: A western blot detects proteins with antibodies after separation by electrophoresis.

Data set [4] in a line: Antitumor activity in high alert medicated patient derived human GBM1 cells xenografted in immunodeficient nude mouse model assessed as change in tumor volume at 20 mg/kg,ip QD cotreatment with Temozolomide at 42 mg/kg,po QD and measured after 11 days relative to control. As to conditions: time 11 day. In kind it is functional. In short, it runs like this: (§3)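 Female athymic nude mice bearing subcutaneous GBM1-HAM PDX fragments (20 mm³); treatment began day 11 post-implant at tumour volumes 75-196 mm³, 10 per group. Compound i.p. daily in cyclodextrin vehicle (17 days alone, 27 days in combination); temozolomide 42 mg/kg p.o. daily for 5 days in PBS/glucose/Tween 80. Calliper volumes three times weekly; body weight and clinical signs monitored.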

Data set [5] has as its system A549. The data set is described as follows: Antiproliferative activity against human A549 cells assessed as inhibition of cell proliferation incubated for 72 hrs by CellTiter-Glo luminescent assay. The class given is functional, cell-based. As to conditions: A549, 72 h. An outline of the steps:
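A549 in RPMI 1640 and U-87MG in DMEM, each with 10% FCS and 1% glutamine, at 37 °C and 5% CO₂. Cells seeded at 3000/well, dosed the next day, treated 72 h. Viability read by CellTiter-Glo luminescence with DMSO-treated cells set to 100%. IC50 taken from survival curves over three independent experiments.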
On the technique in general: ATP-based viability assays read luminescence as a measure of living cells.

Data set [6] relates to U-87 MG. The data set is described as follows: Induction of autophagy in human U-87 MG cells assessed as decrease in LC3I expression at 0.05 to 1 uM incubated for 48 hrs by Western blot analysis. In kind it is functional, cell-based. Conditions: U-87MG ATCC. In short, it runs like this:
as §2

Data set [7] can be described thus: Antitumor activity in high alert medicated patient derived human GBM1 cells xenografted in immunodeficient nude mouse model assessed as tumor growth inhibition at 50 mg/kg,ip QD and measured after 9 to 11 days. The class given is functional. In short, it runs like this:
as §3
(In general: In xenograft studies the graft and the host belong to different species.)

Data set [8] is described as follows: Toxicity in immunodeficient nude mouse model xenografted with high alert medicated patient derived human GBM1 cells assessed as body weight change at 50 mg/kg,ip QD for 27 days cotreatment with Temozolomide at 42 mg/kg,po QD for 5 days. In kind it is organism-based. As to conditions: in vivo, 648 h, time 27 day. An outline of the steps:
as §3

Data set [9] is described as follows: Metabolic stability in mouse plasma assessed as compound remaining at 5 uM and measured after 120 mins by UPLC-MS/MS analysis. In kind it is ADME, cell-free. As to conditions: read-out: Stability. An outline of the steps:
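Male mouse plasma at 37 °C with compound added from a 5 µM solution […]. Sampled at 0, 15, 30, 45, 60 and 120 min, quenched with acetonitrile and read by LC-MS/MS (MRM) in duplicate. Procaine positive control. Remaining % and t1/2 derived from MRM area relative to t = 0.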

The target in data set [10] is T1, Oxysterol-binding protein 1 (Homo sapiens). The data set is described as follows: Inhibition of human OSBP in human hTERT-RPE1 cells co-transfected with GFP-P4MSidM and TagBFP-betaGalT1 assessed as increase in PI4P at TGN by measuring GFP-P4M fluorescence and measured after 50 mins by immunofluorescence analysis. The class given is cell-based. In short, it runs like this: as §1

Data set [11] in a line: Antitumor activity in high alert medicated patient derived human GBM1 cells xenografted in immunodeficient nude mouse model assessed as change in tumor volume at 50 mg/kg,ip QD cotreatment with Temozolomide at 42 mg/kg,po QD and measured after 11 days relative to control. The class given is functional. As to conditions: time 11 day. In short, it runs like this:
as §3

Data set [12] is described as follows: Permeability across blood brain barrier in Swiss mouse assessed as brain to plasma ratio of (2R,4aR,9aR)-7-((E)-2-(5-hydroxy-2,2-dimethylchroman-7-yl)vinyl)-1,1,4a-trimethyl-2,3,4,4a,9,9a-hexahydro-1H-xanthene-2,5-diol metabolite at 15 mg/kg, ip and measured after 1.5 hrs by LC-MS/MS analysis. In kind it is ADME, organism-based. In short, it runs like this: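 Nine male Swiss mice given 15 mg/kg prodrug i.p. (4 mg/mL in cyclodextrin vehicle). Blood taken from three mice at each of 0.25, 0.75 and 1.5 h; animals then saline-perfused transcardially under isoflurane. Plasma and brain homogenate (1:1 water) acetonitrile-precipitated and analyzed by LC-MS/MS.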

Data set [13] deals with mTORC1 (Homo sapiens) (UniProt P42345+Q8N122+Q9BVC4). The data set is described as follows: Inhibition of mTORC1 signalling in human U-87 MG cells assessed as decrease in S6 phosphorylation at S240/244 residue at 0.05 to 1 uM incubated for 48 hrs by Western blot analysis. The class given is cell-based. An outline of the steps: as §2

Calls of active or inactive are those of the source. No cut-off for these calls is given here.

Sequence of mTORC1 (Homo sapiens) (Q8N122 whole entry, looked up, other chains not shown): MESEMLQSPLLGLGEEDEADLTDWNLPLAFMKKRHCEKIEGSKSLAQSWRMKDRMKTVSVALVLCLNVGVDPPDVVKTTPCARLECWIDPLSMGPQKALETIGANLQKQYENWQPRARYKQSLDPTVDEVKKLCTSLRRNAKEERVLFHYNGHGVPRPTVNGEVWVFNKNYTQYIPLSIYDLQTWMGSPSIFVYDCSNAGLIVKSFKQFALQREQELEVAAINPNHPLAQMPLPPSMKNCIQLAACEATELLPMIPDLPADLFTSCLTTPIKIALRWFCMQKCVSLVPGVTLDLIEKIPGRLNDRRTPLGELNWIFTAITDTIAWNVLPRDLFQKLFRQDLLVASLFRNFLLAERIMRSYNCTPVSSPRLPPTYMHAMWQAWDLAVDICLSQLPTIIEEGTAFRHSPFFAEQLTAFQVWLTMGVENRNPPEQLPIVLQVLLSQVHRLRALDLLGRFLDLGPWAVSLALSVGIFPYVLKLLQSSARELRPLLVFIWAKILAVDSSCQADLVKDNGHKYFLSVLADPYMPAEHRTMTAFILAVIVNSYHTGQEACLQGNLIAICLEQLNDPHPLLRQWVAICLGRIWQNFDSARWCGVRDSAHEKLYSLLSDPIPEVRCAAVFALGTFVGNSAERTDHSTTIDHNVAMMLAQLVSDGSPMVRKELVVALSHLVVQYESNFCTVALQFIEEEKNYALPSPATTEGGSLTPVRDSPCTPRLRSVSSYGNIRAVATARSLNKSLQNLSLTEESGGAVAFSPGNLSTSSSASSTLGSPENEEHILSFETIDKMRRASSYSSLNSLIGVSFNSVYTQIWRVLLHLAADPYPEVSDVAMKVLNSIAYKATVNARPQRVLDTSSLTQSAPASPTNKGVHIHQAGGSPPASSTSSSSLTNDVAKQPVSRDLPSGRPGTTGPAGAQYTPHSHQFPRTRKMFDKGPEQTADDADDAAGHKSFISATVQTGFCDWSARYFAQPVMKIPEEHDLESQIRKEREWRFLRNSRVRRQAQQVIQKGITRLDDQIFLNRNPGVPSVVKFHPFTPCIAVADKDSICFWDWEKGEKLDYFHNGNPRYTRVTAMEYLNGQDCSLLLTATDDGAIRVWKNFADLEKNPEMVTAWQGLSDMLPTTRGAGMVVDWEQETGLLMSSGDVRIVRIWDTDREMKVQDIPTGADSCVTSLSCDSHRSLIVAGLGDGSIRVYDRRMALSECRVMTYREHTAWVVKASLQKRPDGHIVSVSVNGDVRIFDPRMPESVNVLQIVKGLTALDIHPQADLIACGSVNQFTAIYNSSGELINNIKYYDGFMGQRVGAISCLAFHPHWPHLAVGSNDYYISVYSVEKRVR
Sequence of mTORC1 (Homo sapiens) (Q9BVC4 whole entry, looked up, other chains not shown): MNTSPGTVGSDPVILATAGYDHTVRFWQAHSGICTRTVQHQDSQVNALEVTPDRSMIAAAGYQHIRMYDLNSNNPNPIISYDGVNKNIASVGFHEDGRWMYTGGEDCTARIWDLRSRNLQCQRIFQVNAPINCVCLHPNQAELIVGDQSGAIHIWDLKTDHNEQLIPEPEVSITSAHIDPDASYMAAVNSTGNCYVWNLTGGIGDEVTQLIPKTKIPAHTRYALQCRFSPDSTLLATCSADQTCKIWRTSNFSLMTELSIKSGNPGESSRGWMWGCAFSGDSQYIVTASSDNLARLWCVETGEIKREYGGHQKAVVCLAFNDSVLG

The IC50 is the point on the concentration scale where inhibition reaches its midpoint. On to `CC1(C)CCc2c(O)cc(/C=C/c3cc(O)c4c(c3)C[C@@H]3C(C)(C)[C@H](OC=O)CC[C@@]3(C)O4)cc2O1`, for which, in data set [1], the T1/2 turned out to be 25 min. For the same compound, the inhibition entry in [2] and in data set [10] was “Active” each time. Besides, the Activity result in data set [3] was “Dose-Dependent Effect”; in [4] it was 396.24%; in [6], “Dose-Dependent Effect”; in [8] it was “Non-Toxic”; in data set [11] it was 329.18%. Besides, the half-inhibitory concentration (IC50) in [5] worked out at 733 nM. In addition, the TGDI at 50 mg/kg in [7] was found to be 1.37%. For the same compound, in data set [9], the remaining at 2 h, 5 µM came to 20.2%. The BPR in data set [12] came out at 1.74. Also, the inhibition result in [13] was “Dose-Dependent Effect”.
